# Screening results (PubChem)
# Keap1-Nrf2 PPI: Keap1-Nrf2 protein-protein interaction inhibitors, primary screen, biochemical, fluorescence polarization, single point | Kelch-like ECH-associated protein 1 (Homo sapiens), Q14145 | Keap1 Kelch-Nrf2 peptide fluorescence polarization, 1536-well | inhibition, % at 9.4 µM | actives 0.15% (n = 340,000) | AID 504523, 2011; in the data active = inhibition above about 12%;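 note: human Keap1 Kelch domain with fluorescein labeled Nrf2 9mer peptide probe; 0% = neutral control wells and 100% = peptide positive control; higher means more block of Keap1 binding to Nrf2 peptide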
# APOBEC3A inh: APOBEC3A ssDNA deaminase inhibitors, primary screen, selectivity assay for APOBEC3G inhibitor project, biochemical, FAM/TAMRA oligo cleavage fluorescence. recombinant A3A, FAM/TAMRA ssDNA deamination fluorescence. inhibition, % at 20 µM. actives 0.41% (n = 330,000). AID 493011, 2011;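 active = at least 40% inhibition at 20 µM here, with at most 30% in a related deaminase screen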;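 note: plate controls were A3A with DMSO for no effect and wells lacking A3A enzyme for full effect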
# Target sequence (P31941 whole entry, looked up): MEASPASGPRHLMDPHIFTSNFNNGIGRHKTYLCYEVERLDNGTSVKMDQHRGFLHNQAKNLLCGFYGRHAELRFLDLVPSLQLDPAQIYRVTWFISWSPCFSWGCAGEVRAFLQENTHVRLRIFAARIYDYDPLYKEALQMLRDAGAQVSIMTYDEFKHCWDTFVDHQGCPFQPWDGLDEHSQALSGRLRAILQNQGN
# CAL PDZ FP-1: CAL PDZ peptide-binding inhibitors, primary screen, biochemical, fluorescence polarization, Cer-tagged CAL PDZ, HTS; Golgi-associated PDZ and coiled-coil motif-containing protein (Homo sapiens), Q9HD26; inhibition, % at 20 µM; purified CAL PDZ, TMR-peptide fluorescence polarization, 1 h; actives 0.02% (n = 330,000);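 active = highest replicate inhibition of at least 40%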;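 note: plate controls were DMSO neutral control wells for no effect and unlabeled competitor peptide control wells for full effect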
#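 Material: tagged CAL PDZ protein CerCALP, purified; buffer or medium: sodium phosphate/NaCl buffer pH 7.4 with TCEP, IgG, Thesit; also added: fluorescent TMR peptide probe; schedule: 1 h incubation at room temperature before polarization reading; technique: fluorescence polarization from S- and P-plane intensities, G-factor corrected; control set: unlabelled peptide and DMSO controls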
# APOBEC3G inh: APOBEC3G DNA deaminase inhibitors, primary screen, biochemical, fluorescence, single-stranded DNA substrate, uHTS. DNA dC->dU-editing enzyme APOBEC-3G (Homo sapiens), Q9HC16. recombinant A3G, ssDNA deamination FAM/TAMRA fluorescence. inhibition, % at 20 µM. actives 0.28% (n = 330,000). AID 493012, 2011;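 active = inhibition of at least 40% at 20 µM, with no more than 30% in the related APOBEC3A deaminase screen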;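 note: plate controls were DMSO wells with A3G for no effect and wells lacking A3G enzyme for full effect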
# Target sequence (Q9HC16 whole entry, looked up): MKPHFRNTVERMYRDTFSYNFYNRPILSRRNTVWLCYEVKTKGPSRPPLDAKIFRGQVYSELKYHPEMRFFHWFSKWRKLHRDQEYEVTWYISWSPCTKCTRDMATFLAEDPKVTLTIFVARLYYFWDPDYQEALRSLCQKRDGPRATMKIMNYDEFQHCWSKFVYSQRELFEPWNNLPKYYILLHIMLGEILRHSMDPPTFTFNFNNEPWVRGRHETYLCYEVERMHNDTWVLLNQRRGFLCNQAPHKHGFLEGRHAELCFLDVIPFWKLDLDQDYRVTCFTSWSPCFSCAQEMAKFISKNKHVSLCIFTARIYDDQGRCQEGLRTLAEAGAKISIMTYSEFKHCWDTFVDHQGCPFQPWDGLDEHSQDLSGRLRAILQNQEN
# CAL PDZ FP-2: untagged CAL PDZ binding inhibitors, primary screen, biochemical, fluorescence polarization, HTS | AID 602252, 2012 | purified CAL PDZ, TMR-peptide fluorescence polarization, 1 h | inhibition, % at 24.9 µM | actives 0.92% (n = 300,000) | Golgi-associated PDZ and coiled-coil motif-containing protein (Homo sapiens), Q9HD26;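 active = mean inhibition of at least 30% with at least half of replicates also reaching 30%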;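 note: 0% = DMSO neutral control and 100% = excess unlabeled competitor peptide PRC23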
# LANA DNA inh: inhibitors of KSHV C-LANA binding to DNA, primary screen, biochemical, fluorescence polarization, FAM-LBS DNA, MBP-C-LANA, single point | Kaposi's sarcoma herpesvirus LANA C-terminal domain (residues 932-1162) DNA binding | inhibition, % at 9 µM | actives 0.078% (n = 340,000) | AID 504423, 2011;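 active = highest replicate inhibition at or above 60% at 9 µM, even if other replicates fall short; inactive = all replicates below 60% inhibition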;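 note: 0% = neutral control wells and 100% = 4 µM acridine orange control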
# * marks the source's active call; other numbers are inactive results; ? = inconclusive; / = no result shown; + = active, no number. Hits are enriched below; roughly 1.7% of the tested compounds scored in any of these assays.
SMILES,Keap1-Nrf2 PPI,APOBEC3A inh,CAL PDZ FP-1,APOBEC3G inh,CAL PDZ FP-2,LANA DNA inh
Cc1c(C(=O)N2CCCCC2CCN2CCCC2=O)oc2c(F)cccc12 (centres undefined),-2,-4,-3,-5,-2,0
O=C1c2cccc3c(O)ccc(c23)C(=O)N1Cc1ccccc1,7,-126,1,-196,-3,92*
Cc1ccc(CNC(=O)c2ccc(N3CCC4(CC3)CC(c3ccccc3)=NO4)c(NC(=O)c3c(Cl)cccc3Cl)c2)cc1,-7,1,1,-2,51*,-2
CCc1ccc(NC(=S)Nn2cnnc2)cc1,-1,-4,16,3,63*,6
COC(CNC(=O)CNC(=S)N(Cc1ccccc1)Cc1cccnc1)OC,-7,3,1,-4,84*,-3
C/C(=N\NC(=O)CNc1cccc2ccccc12)c1ccccc1,-2,1,0,-6,31*,-1
CN(C(=O)CSc1nnnn1-c1ccccc1)C1CCS(=O)(=O)C1 (centres undefined),1,4,-1,-3,-2,0
Cc1c(C(=O)N2CCCC2)c(S(=O)(=O)N2CCN(c3ccccc3F)CC2)c(C)n1C,1,-3,-2,-3,-4,1
COc1ccc(-n2nc([N+](=O)[O-])c(=NCCC3=CCCCC3)n2O)cc1,2,-2,0,-5,3,-1
CC(=O)N1CCN(C2=NC(=O)/C(=C\c3cccs3)S2)CC1,-1,-5,-1,-8,0,0
COc1cc(/C=N/N2C(=O)CSC2=S)cc(Br)c1O,-7,/,-9,/,53*,-14
N#Cc1cc2c(cc1NC(=O)CCn1cnnn1)OCO2,1,-5,-2,-6,-4,1
Cc1ccc(S(=O)(=O)NCC(=O)OCC(=O)NC(=O)NC2CCCC2)cc1,-1,1,1,0,73*,-1
COc1ccccc1NC(=O)Cc1nnc(SCC(=O)NC2CCCC2)n1C,2,0,0,-4,/,1
O=Cc1ccc2ccc3cccnc3c2n1,-5,2,-1,1,55*,0
Fc1ccc(CN2CCN(C(=S)NCCc3ccccc3)CC2)c(Cl)c1,-4,-4,0,-15,34*,0
CC1(C)C(=O)Nc2ccccc2N1C(=O)COC(=O)c1cc(Cl)cc(Cl)c1,-4,10,0,3,4,2
COc1ccc(COC(=O)CCc2cc(OC)c(OC)c(OC)c2)cc1F,2,/,0,/,/,1
O=C1NC(=O)/C(=C\c2ccc(N3CCOCC3)o2)N1,-3,-1,1,-5,2,4
CC(NC(=O)C12CC3CC(C1)CC(n1cncn1)(C3)C2)C12CC3CC(CC(C3)C1)C2 (centres undefined),-4,2,0,1,57*,2
COc1ccc(OC)c(-c2csc(NC(=O)c3ccc4c(c3)OCO4)n2)c1,-3,0,1,-4,80*,4
COC(=O)c1ccc(S(=O)(=O)NCCc2ccccc2OC)n1C,3,-1,-1,-5,69*,0
CCC1CCCCN1C(=S)NC1CCCCC1 (centres undefined),1,0,0,-3,-1,0
COc1ccc(OC)c2c1cc(C(=O)N[C@H](C(=O)N1CCC(C(=O)O)CC1)C(C)C)n2C,-4,/,0,/,-5,-1
CCc1nnc(NC(=O)c2cccc(NC(=O)C(C)C)c2)s1,-4,-5,-1,-5,45*,-1
SMILES,Keap1-Nrf2 PPI,APOBEC3A inh,CAL PDZ FP-1,APOBEC3G inh,CAL PDZ FP-2,LANA DNA inh
O=C(CCNC(=O)c1ccc([N+](=O)[O-])cc1)NCCc1ccc(Cl)cc1,4,20,-2,5,-4,-1
Cn1c(=O)c2[nH]c(CCc3ccncc3)nc2n(C)c1=O,-2,/,-1,/,54*,1
N=C1SC(CC(=O)Nc2ccc([N+](=O)[O-])cc2)C(=O)N1c1ccccc1 (centres undefined),-1,-4,-2,-5,/,0
COc1ccc(C(F)(F)F)cc1N/C=C/c1nnnn1-c1ccc2ccccc2c1,-11,2,-1,13,3,0
CCOc1ccc(OCCC(=O)OCC(=O)Nc2cc(S(=O)(=O)N3CCOCC3)ccc2OC)cc1,-1,/,0,/,21,0
O=C(NC1CCCC1)C(c1ccccn1)N(Cc1ccc(F)cc1)C(=O)c1csnn1 (centres undefined),0,-3,-1,-8,51*,-1
CN(C)c1ccc(C(CC(=O)c2ccccc2)C2CCCCC2=O)cc1 (centres undefined),-6,-1,0,-5,0,-5
CN(C)/N=C/c1c(O)ccc2ccccc12,-6,-2,1,-1,-2,0
O=C(CNC(=S)N(Cc1ccccc1)Cc1cccnc1)NCc1ccccc1,3,-3,-3,-7,-2,0
N#Cc1cccc(S(=O)(=O)NNC(=O)C23CC4CC(CC(C4)C2)C3)c1,0,-2,0,-1,-2,0
Cc1cccc(-n2c(-c3ccc(Br)o3)n[nH]c2=S)c1,4,-3,0,31,-5,0
CCN(CC)C(=O)Cn1cc(C(=O)C(=O)N2CCc3ccccc32)c2ccccc21,?,-7,-1,-4,46*,6
CC(=O)N1c2ccccc2C2(O)N=C(C)SC12 (centres undefined),-4,-1,-1,46*,-2,-1
COC(=O)c1ccc(NC(=O)c2ccc(NC(=O)C3CCCO3)cc2)cc1 (centres undefined),0,-7,-1,2,+,0
CCCC(=O)Nc1ccc(N2CCN(C(=O)CCC)CC2)cc1,1,-1,-1,-5,39*,0
CC(=O)c1cnc2nc(SCc3ccc(Cl)cc3)nn2c1C,-1,-4,/,-1,178*,0
COc1ccc2cc(S(=O)(=O)N3CCCC3)ccc2c1,3,1,-1,1,81*,2
CCCC1CC(C(=O)Nc2ccccc2)C(=O)O1 (centres undefined),-2,0,-1,-1,-8,0
Cc1ccc(C2CC(c3cccs3)=NN2C(=O)CCl)cc1 (centres undefined),-12,-3,/,-8,91*,8
COc1ccccc1NS(=O)(=O)c1cc(NC(=O)c2sccc2C)ccc1N1CCOCC1,-1,-3,-3,-4,0,0
